# Assay results published in ChEMBL document CHEMBL4312032, “Design and synthesis of α-phenoxy-N-sulfonylphenyl acetamides as Trypanosoma brucei Leucyl-tRNA synthetase inhibitors” (Eur J Med Chem, 2020).
# Active and inactive are the calls of the source. The rule behind the calls is not given here.
# What was measured:
# [1] = Inhibition of Trypanosoma brucei LeuRS expressed in Escherichia coli BL21 (DE3)-RIPL cells assessed as decrease in [14C]-Leucine tRNA synthesis incubated for 20 mins in presence of [14C]leucine followed by incubation with ATP for 15 mins by liquid scintillation counting method
# Summary of the method: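 T. brucei LeuRS was expressed in E. coli BL21(DE3)-RIPL. Reactions held 50 mM HEPES-KOH pH 7.8, 5 mM MgCl₂, 45 mM KCl, 1 mM DTT, 0.02% BSA, 0.4 mg/mL tRNA and [¹⁴C]leucine. They were preincubated 20 min at 37 °C without ATP, then run 15 min after adding 4 mM ATP. Three aliquots were spotted on filter paper and averaged for IC50.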
# Trypanosoma brucei = assay: Potency index, ratio of IC50 of 2-(4-bromo-2-chlorophenoxy)-N-(4-sulfamoylphenylcarbamothioyl)acetamide to IC50 of compound for inhibition of Trypanosoma brucei LeuRS expressed in Escherichia coli BL21 (DE3)-RIPL cells in presence of [14C]leucine incubated for 20 mins followed by incubation with ATP for 15 mins by liquid scintillation counting method
# [2] = tested on: Trypanosoma brucei brucei; assay: Antitrypanosomal activity against bloodstream form of Trypanosoma brucei brucei 221 assessed as parasite growth inhibition incubated for 72 hrs by resazurin staining based assay; assay type: functional, organism-based; conditions: Trypanosoma brucei, 221, 72 h
# Summary of the method: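 Bloodstream-form T. b. brucei 221 kept in log phase in HMI-11 at 37 °C, 5% CO2, and seeded from a 2×10⁵/mL (2-fold) suspension. Compounds were serially diluted in DMSO and tested in triplicate for 72 h. Resazurin was then added for 5 h more. Fluorescence was read at ex 544/em 590 nm.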
# [3] = tested on: Trypanosoma brucei brucei; assay: Antitrypanosomal activity against bloodstream form of Trypanosoma brucei brucei 221 assessed as parasite growth inhibition at 22 uM incubated for 72 hrs by resazurin staining based assay; assay type: functional, organism-based
structure (smiles),measurement,setting,value
CC(C)C[C@H](NC(=O)OC(C)(C)C)C(=O)NS(=O)(=O)c1ccc(NC(=O)COc2ccc(Br)cc2Cl)cc1,IC50,[1],404 µM
CC(C)C[C@H](N)C(=O)NS(=O)(=O)c1cccc(NC(=O)COc2ccccc2Cl)c1,IC50,[1],5.69 µM
COc1ccc(OCC(=O)Nc2cccc(S(=O)(=O)NC(=O)[C@@H](N)CC(C)C)c2)cc1,IC50,[1],3.58 µM
CC(C)C[C@H](N)C(=O)NS(=O)(=O)c1cccc(NC(=O)COc2ccccc2)c1,IC50,[1],5.51 µM
O=C(COc1ccc(Br)cc1Cl)Nc1ccc(S(=O)(=O)NC(=O)[C@H](Cc2ccccc2)NC(=O)OCc2ccccc2)cc1,IC50,[1],116 µM
N[C@@H](CCC(=O)O)C(=O)NS(=O)(=O)c1ccc(NC(=O)COc2ccc(Br)cc2Cl)cc1,IC50,[1],428 µM
CC(C)(C)OC(=O)N[C@@H](CCC(=O)OCc1ccccc1)C(=O)NS(=O)(=O)c1ccc(NC(=O)COc2ccc(Br)cc2Cl)cc1,IC50,[1],98 µM
CC(C)C[C@H](N)C(=O)NS(=O)(=O)c1ccc(NC(=O)COc2ccc(Br)cc2Cl)cc1,IC50,[1],38.4 µM
same,Ratio IC50,Trypanosoma brucei,5
CC(C)(C)OC(=O)N[C@@H](CCC(N)=O)C(=O)NS(=O)(=O)c1ccc(NC(=O)COc2ccc(Br)cc2Cl)cc1,IC50,[1],685 µM
CC[C@H](C)[C@H](N)C(=O)NS(=O)(=O)c1ccc(NC(=O)COc2ccc(Br)cc2Cl)cc1,IC50,[1],> 1000 µM
NS(=O)(=O)c1ccc(NC(=S)NC(=O)COc2ccc(Br)cc2Cl)cc1,IC50,[1],174 µM
CC(C)C[C@H](N)C(=O)NS(=O)(=O)c1cccc(NC(=O)COc2ccc(-c3ccccc3)cc2)c1,IC50,[1],7.28 µM
same,IC50,[2],33.3 µM
same,inhibition,[3],Active
CC(C)C[C@H](NC(=O)OCc1ccccc1)C(=O)NS(=O)(=O)c1ccc(NC(=O)COc2ccc(Br)cc2Cl)cc1,IC50,[1],110 µM
CC(C)C[C@H](N)C(=O)NS(=O)(=O)c1cccc(NC(=O)COc2ccc([N+](=O)[O-])cc2)c1,IC50,[1],6.81 µM
CC(C)C[C@H](N)C(=O)NS(=O)(=O)c1cccc(NC(=O)COc2cccc(-c3ccccc3)c2)c1,IC50,[1],0.7 µM
same,Ratio IC50,Trypanosoma brucei,250
O=C(COc1ccc(Br)cc1Cl)Nc1ccc(S(=O)(=O)NC(=O)c2ccco2)cc1,IC50,[1],251 µM
N[C@@H](Cc1ccccc1)C(=O)NS(=O)(=O)c1ccc(NC(=O)COc2ccc(Br)cc2Cl)cc1,IC50,[1],> 1000 µM
COc1cccc(OCC(=O)Nc2cccc(S(=O)(=O)NC(=O)[C@@H](N)CC(C)C)c2)c1,IC50,[1],2.68 µM
NC(=O)CC[C@H](N)C(=O)NS(=O)(=O)c1ccc(NC(=O)COc2ccc(Br)cc2Cl)cc1,IC50,[1],285 µM
CC[C@H](C)[C@H](NC(=O)OC(C)(C)C)C(=O)NS(=O)(=O)c1ccc(NC(=O)COc2ccc(Br)cc2Cl)cc1,IC50,[1],346 µM
CC(C)(C)OC(=O)N[C@@H](Cc1ccccc1)C(=O)NS(=O)(=O)c1ccc(NC(=O)COc2ccc(Br)cc2Cl)cc1,IC50,[1],281 µM
CCOC(=O)CC[C@H](N)C(=O)NS(=O)(=O)c1ccc(NC(=O)COc2ccc(Br)cc2Cl)cc1,IC50,[1],> 1000 µM
NS(=O)(=O)c1ccc(NC(=O)COc2ccc(Br)cc2Cl)cc1,IC50,[1],191 µM
